Source: ChEMBL document CHEMBL1123547, “Structure-activity relationship of novel oligopeptide antiviral and antitumor agents related to netropsin and distamycin” (1986)
Values after ≈ are worked out from the molar mass of the structure shown.

What was measured:
Format in all cases: functional
FM3A = assay: Evaluation for its inhibitory effect on proliferation of murine mammary carcinoma (FM3A) cells; settings: Mus musculus, read-out: ID50 (the source's name)
L1210 = assay: Evaluation for its inhibitory effect on proliferation of murine leukemia L1210 cells; settings: Mus musculus, read-out: ID50 (the source's name)
Oryctolagus cuniculus = organism: Oryctolagus cuniculus; assay: Evaluation for antiviral activity in primary rabbit kidney cell culture; settings: read-out: Min cytotoxic concentration
[1] = tested on: Vesicular stomatitis virus; assay: Evaluation for antiviral activity against vesion stomatitis virus in primary rabbit kidney cell culture
Summary of the method: (§1)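 Primary rabbit kidney cell cultures infected with virus; the endpoint is the compound concentration that reduces virus-induced cytopathogenicity by 50%.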

Homo sapiens [2] = organism: Homo sapiens; assay: Evaluation for its inhibitory effect on proliferation of human lymphoblast namalva cells; settings: read-out: ID50 (the source's name)
Homo sapiens [3] = organism: Homo sapiens; assay: Evaluation for its inhibitory effect on proliferation of human lymphoblast Raji cells; settings: read-out: ID50 (the source's name)
Vaccinia virus = assay: Evaluation for antiviral activity against vaccinia virus in primary rabbit kidney cell culture; settings: Orthopoxvirus vaccinia; summary of the method: as §1
Human alphaherpesvirus 1 = assay: Evaluation for antiviral activity against herpes simplex virus type 1 (strain KOS) in primary rabbit kidney cell culture; summary of the method: as §1
Human alphaherpesvirus 2 = assay: Evaluation for antiviral activity against herpes simplex virus type 2 (strain G) in primary rabbit kidney cell culture; summary of the method: as §1

Structure (SMILES)	IC50 (FM3A) [mg/L]	IC50 (L1210) [mg/L]	MCC (Oryctolagus cuniculus) [µg/mL]	MIC [1] [mg/L]	IC50 (Homo sapiens [2]) [mg/L]	IC50 (Homo sapiens [3]) [mg/L]	MIC (Vaccinia virus) [mg/L]	MIC (Human alphaherpesvirus 1) [mg/L]	MIC (Human alphaherpesvirus 2) [mg/L]
Cn1cc(NC(=O)c2nc(NC(=O)CNC(=N)N)cn2C)nc1C(=O)NCCC(=N)N.O=S(=O)(O)O	> 500	238	> 400	> 400	261	316	300	> 400	> 400
Cn1cc(NC(=O)CNC(=N)N)cc1C(=O)Nc1cn(C)c(C(=O)NCCC(=N)N)n1.O=S(=O)(O)O	> 100	> 100	200	≥ 200	> 100	> 100	40	≥ 200	≥ 200
Cl.Cn1cc(NC(=O)c2cc(N)cn2C)cc1C(=O)NCCC(=N)N	327	276	400	≥ 400	36	43	20	150	150
Nc1ccnc2c1ncn2[C@@H]1C[C@H](CO)[C@@H](O)[C@H]1O	–	–	> 400	–	–	–	0.3 (≈ 1.14 µM)	200 (≈ 757 µM)	≥ 400
Cl.Cl.Cn1cc(NC(=O)c2cc(NC(=O)c3cc(NC=O)cn3C)cn2C)cc1C(=O)NCCC(=N)N	31	27	200	≥ 200	22	24	0.2	70	70
Cn1cc(NC(=O)c2cc(NC(=O)C[N+](C)(C)C)cn2C)cc1C(=O)NCCC(=N)N.[Cl-]	> 1000	543	≥ 400	> 400	–	504	20	> 200	> 200
CC[N+](CC)(CC)CC(=O)Nc1cc(C(=O)Nc2cc(C(=O)NCCC(=N)N)n(C)c2)n(C)c1.[Cl-]	334	222	> 400	> 400	180	252	300	300	300
Cl.Cn1cc(NC(=O)c2nc(NC(=O)c3nc(NC(=O)CNC(=N)N)cn3C)cn2C)nc1C(=O)NCCC(=N)N	46	42	100	≥ 100	100	52	≥ 100	≥ 100	≥ 100
Cl.Cn1cc(NC(=O)c2nc(NC(=O)CNC(=N)N)cn2C)cc1C(=O)NCCC(=N)N	> 100	> 100	> 400	> 400	> 100	> 100	40	> 400	> 400
Nc1ncnc2c1ncn2C[C@H](O)CO [(S)-DHPA]	–	–	> 400	20 (≈ 95.6 µM)	–	–	70 (≈ 335 µM)	> 400	> 400
Cl.Cn1cc(NC(=O)c2cc(NC(=O)c3cc(N)cn3C)cn2C)cc1C(=O)NCCC(=N)N [DEFORMYLDISTAMYCIN]	454	174	100	≥ 100	29	32	7	≥ 100	≥ 100
Cl.Cn1cc(NC(=O)c2cc(NC(=O)CNC(=N)N)cn2C)cc1C(=O)NCCC(=N)N [NETROPSIN CHLORIDE]	321	245	40	≥ 40	103	139	2	≥ 40	≥ 40
NC(=O)c1ncn([C@@H]2O[C@H](CO)[C@@H](O)[C@H]2O)n1 [RIBAVIRIN]	–	–	> 400	200 (≈ 819 µM)	–	–	30 (≈ 123 µM)	> 400	> 400
Nc1ncnc2c1ccn2[C@@H]1O[C@H](CO)[C@@H](O)[C@H]1O [TUBERCIDIN]	–	–	0.4	–	–	–	0.07 (≈ 0.263 µM)	≥ 0.4	≥ 0.4
